Experiments:
[1] = molecular target: T1, Lysine-specific demethylase 4E (Homo sapiens, UniProt B2RXH2); experiment: Inhibition of KDM4E (unknown origin) by RFMS assay
T1 sequence (B2RXH2 whole entry): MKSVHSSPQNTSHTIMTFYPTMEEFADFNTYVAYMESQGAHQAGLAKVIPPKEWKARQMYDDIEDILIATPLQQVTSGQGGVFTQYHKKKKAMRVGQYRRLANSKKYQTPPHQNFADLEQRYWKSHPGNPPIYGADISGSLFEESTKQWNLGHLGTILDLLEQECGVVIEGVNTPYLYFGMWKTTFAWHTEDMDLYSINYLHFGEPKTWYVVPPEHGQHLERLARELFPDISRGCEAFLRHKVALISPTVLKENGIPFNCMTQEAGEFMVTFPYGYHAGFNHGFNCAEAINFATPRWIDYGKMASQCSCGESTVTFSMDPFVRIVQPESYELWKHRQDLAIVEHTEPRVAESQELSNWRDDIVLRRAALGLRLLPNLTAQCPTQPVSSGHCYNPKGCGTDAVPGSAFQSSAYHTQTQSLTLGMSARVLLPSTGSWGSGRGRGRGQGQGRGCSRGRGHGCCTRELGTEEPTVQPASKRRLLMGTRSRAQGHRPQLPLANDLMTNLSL

[2] = molecular target: T2, Lysine-specific demethylase 4C (Homo sapiens, UniProt Q9H3R0); experiment: Inhibition of N-terminal his-tagged human KDM4C expressed in Escherichia coli BL21(DE3) using trimethylated peptide substrate by RFMS assay
T2 sequence (Q9H3R0 whole entry): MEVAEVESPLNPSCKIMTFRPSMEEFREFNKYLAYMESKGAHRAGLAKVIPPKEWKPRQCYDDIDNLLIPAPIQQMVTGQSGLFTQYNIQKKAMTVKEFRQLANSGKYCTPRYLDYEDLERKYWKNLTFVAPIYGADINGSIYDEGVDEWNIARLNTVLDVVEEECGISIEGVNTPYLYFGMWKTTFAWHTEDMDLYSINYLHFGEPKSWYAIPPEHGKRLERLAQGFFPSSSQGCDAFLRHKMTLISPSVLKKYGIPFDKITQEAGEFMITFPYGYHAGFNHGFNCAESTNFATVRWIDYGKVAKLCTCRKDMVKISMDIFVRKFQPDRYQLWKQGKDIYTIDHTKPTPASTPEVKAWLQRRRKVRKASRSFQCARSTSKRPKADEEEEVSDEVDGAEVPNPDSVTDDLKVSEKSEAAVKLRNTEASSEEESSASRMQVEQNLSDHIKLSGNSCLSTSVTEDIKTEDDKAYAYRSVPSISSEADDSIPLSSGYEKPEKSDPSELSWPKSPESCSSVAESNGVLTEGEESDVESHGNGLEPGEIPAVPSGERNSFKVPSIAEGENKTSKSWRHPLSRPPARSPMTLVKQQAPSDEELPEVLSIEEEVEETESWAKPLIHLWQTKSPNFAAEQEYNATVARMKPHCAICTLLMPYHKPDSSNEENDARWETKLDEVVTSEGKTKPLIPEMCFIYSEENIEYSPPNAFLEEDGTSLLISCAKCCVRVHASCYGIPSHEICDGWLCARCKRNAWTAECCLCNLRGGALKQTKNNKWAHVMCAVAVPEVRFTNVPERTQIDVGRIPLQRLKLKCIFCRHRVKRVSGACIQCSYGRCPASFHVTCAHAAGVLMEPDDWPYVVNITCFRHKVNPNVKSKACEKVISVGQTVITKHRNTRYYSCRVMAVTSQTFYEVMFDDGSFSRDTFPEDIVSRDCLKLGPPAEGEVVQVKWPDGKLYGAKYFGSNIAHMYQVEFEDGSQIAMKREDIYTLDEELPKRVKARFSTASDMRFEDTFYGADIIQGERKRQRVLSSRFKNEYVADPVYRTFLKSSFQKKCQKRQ

physchem = details: buffer, pH 7.4
[3] = molecular target: T2, Lysine-specific demethylase 4C; experiment: Inhibition of N-terminal HALO-tagged full-length human KDM4C transfected in U2OS cells assessed as inhibition of H3K9Me3 demethylation for 24 hrs
[4] = molecular target: T3, Lysine-specific demethylase 5C (Homo sapiens, UniProt P41229); experiment: Inhibition of KDM5C catalytic domain (1 -764 aa) (unknown origin) expressed in Sf9 cells using H3K4Me3 peptide as substrate by RFMS assay
[5] = molecular target: T4, Lysine-specific demethylase 4D (Homo sapiens, UniProt Q6B0I6); experiment: Inhibition of KDM4D (unknown origin) by RFMS assay
T4 sequence (Q6B0I6 whole entry): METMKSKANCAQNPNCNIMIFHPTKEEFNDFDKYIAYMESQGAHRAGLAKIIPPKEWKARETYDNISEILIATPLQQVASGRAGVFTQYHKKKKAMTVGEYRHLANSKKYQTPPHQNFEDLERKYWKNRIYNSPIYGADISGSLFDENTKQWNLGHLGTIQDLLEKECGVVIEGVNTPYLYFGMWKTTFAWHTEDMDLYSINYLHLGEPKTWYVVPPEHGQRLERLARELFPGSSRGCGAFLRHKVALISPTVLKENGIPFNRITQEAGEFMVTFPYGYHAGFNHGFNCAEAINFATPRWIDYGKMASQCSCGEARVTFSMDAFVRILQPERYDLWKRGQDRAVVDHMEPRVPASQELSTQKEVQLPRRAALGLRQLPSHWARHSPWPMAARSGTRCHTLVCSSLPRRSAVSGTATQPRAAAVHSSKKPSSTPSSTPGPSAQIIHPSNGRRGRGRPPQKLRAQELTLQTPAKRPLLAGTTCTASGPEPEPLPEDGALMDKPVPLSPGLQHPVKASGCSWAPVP

[6] = molecular target: T3, Lysine-specific demethylase 5C; experiment: Inhibition of human KDM5C transfected in U2OS cells assessed as inhibition of […] demethylation for 24 hrs; format: cell-based
Summary of the method: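 High-content cell imaging assay in U2OS cells overexpressing KDM5C, the same cell type as the KDM4C cellular mechanistic assay. Cellular potency reported as pIC50.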

[7] = molecular target: T5, Lysine-specific demethylase 4A (Homo sapiens, UniProt O75164); experiment: Inhibition of KDM4A (unknown origin) by RFMS assay
T5 sequence (O75164 whole entry): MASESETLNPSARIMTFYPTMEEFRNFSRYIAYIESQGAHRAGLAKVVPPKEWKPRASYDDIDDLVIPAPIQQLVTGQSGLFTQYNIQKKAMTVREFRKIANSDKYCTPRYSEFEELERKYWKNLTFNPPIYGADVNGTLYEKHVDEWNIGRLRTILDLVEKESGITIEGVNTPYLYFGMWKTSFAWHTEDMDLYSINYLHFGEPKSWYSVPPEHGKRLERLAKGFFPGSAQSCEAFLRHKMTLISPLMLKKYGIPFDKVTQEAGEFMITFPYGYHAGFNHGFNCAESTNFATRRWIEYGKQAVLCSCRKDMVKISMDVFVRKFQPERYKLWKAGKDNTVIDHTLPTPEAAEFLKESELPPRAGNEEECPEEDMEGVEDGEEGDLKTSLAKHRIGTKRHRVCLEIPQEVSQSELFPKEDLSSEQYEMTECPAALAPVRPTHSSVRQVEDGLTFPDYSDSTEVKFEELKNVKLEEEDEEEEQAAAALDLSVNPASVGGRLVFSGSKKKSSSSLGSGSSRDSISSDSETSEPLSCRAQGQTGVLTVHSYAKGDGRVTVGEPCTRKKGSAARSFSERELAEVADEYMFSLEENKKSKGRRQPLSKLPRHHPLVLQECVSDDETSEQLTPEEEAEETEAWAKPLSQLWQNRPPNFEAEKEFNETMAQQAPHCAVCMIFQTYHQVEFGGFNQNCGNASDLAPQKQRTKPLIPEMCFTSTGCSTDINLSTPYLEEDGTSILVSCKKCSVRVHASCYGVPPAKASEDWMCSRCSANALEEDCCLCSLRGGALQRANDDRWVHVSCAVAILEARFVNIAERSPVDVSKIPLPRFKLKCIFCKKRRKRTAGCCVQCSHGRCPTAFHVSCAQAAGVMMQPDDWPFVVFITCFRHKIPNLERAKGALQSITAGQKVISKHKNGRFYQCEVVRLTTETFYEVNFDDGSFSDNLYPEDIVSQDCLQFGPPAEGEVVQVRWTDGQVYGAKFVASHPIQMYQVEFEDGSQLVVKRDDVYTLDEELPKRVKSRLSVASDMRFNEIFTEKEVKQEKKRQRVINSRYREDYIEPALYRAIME

[8] = molecular target: T2, Lysine-specific demethylase 4C; experiment: Inhibition of N-terminal his-tagged full-length human KDM4C transfected in U2OS cells assessed as inhibition of H3K9Me3 demethylation for 24 hrs; format: cell-based
[9] = molecular target: Lysine-specific demethylase 6B (Homo sapiens, UniProt O15054); experiment: Inhibition of KDM6B (unknown origin) by RFMS assay
Prolyl hydroxylase EGLN3 = Prolyl hydroxylase EGLN3 (Homo sapiens, UniProt Q9H6Z9); experiment: Inhibition of full-length EGLN3 (unknown origin) expressed in Escherichia coli BL21(DE3) cells by HTRF assay
Sequence of Prolyl hydroxylase EGLN3 (Q9H6Z9 whole entry): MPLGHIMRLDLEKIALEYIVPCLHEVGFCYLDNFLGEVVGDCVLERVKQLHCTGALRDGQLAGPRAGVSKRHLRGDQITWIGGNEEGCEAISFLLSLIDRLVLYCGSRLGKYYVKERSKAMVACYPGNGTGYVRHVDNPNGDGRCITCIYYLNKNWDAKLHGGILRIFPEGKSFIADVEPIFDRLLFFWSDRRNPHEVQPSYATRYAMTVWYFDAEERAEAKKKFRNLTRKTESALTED

Sequence of Lysine-specific demethylase 6B (O15054 whole entry): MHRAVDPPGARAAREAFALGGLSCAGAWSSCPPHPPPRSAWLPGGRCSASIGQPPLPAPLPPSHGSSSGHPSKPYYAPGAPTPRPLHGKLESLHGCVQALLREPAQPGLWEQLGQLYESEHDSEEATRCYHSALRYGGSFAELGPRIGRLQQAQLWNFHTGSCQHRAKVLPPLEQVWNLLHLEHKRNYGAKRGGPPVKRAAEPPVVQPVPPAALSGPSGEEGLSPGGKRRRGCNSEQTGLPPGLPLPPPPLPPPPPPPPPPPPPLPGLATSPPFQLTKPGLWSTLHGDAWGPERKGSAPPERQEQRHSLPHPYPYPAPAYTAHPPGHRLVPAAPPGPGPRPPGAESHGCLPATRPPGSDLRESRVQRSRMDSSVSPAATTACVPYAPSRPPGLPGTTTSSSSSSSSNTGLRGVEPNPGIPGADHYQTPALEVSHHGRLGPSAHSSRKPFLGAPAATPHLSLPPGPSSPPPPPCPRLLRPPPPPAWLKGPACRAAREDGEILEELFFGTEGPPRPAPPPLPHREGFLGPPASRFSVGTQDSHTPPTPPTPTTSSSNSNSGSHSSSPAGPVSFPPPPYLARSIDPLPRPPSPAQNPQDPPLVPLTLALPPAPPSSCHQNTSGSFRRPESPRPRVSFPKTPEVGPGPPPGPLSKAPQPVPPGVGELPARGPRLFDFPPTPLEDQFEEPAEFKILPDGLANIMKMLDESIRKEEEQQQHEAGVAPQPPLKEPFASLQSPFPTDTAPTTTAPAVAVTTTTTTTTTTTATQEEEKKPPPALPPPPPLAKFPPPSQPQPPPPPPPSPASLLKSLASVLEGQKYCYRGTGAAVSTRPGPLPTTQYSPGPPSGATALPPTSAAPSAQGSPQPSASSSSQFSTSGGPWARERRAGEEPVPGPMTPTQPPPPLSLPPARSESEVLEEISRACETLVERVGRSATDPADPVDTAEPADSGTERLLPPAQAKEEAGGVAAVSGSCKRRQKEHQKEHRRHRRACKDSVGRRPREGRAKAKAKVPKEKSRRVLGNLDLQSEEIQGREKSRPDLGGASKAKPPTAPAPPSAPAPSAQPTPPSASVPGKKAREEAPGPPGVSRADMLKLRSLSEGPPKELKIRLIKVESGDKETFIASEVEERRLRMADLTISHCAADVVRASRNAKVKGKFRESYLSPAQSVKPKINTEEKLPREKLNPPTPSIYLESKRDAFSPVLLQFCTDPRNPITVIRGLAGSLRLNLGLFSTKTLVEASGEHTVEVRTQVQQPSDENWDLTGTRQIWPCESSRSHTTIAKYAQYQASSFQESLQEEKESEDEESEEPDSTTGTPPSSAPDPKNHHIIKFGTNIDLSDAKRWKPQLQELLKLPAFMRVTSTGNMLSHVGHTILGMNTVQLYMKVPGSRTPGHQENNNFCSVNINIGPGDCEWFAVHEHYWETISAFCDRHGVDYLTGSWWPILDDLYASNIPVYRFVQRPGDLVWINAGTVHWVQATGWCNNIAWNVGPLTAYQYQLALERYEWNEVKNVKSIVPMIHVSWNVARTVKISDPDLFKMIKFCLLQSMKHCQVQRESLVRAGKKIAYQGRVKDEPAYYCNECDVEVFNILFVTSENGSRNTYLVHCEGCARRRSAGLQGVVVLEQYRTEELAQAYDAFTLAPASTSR
T3 sequence (P41229 whole entry, the tested form may be a part): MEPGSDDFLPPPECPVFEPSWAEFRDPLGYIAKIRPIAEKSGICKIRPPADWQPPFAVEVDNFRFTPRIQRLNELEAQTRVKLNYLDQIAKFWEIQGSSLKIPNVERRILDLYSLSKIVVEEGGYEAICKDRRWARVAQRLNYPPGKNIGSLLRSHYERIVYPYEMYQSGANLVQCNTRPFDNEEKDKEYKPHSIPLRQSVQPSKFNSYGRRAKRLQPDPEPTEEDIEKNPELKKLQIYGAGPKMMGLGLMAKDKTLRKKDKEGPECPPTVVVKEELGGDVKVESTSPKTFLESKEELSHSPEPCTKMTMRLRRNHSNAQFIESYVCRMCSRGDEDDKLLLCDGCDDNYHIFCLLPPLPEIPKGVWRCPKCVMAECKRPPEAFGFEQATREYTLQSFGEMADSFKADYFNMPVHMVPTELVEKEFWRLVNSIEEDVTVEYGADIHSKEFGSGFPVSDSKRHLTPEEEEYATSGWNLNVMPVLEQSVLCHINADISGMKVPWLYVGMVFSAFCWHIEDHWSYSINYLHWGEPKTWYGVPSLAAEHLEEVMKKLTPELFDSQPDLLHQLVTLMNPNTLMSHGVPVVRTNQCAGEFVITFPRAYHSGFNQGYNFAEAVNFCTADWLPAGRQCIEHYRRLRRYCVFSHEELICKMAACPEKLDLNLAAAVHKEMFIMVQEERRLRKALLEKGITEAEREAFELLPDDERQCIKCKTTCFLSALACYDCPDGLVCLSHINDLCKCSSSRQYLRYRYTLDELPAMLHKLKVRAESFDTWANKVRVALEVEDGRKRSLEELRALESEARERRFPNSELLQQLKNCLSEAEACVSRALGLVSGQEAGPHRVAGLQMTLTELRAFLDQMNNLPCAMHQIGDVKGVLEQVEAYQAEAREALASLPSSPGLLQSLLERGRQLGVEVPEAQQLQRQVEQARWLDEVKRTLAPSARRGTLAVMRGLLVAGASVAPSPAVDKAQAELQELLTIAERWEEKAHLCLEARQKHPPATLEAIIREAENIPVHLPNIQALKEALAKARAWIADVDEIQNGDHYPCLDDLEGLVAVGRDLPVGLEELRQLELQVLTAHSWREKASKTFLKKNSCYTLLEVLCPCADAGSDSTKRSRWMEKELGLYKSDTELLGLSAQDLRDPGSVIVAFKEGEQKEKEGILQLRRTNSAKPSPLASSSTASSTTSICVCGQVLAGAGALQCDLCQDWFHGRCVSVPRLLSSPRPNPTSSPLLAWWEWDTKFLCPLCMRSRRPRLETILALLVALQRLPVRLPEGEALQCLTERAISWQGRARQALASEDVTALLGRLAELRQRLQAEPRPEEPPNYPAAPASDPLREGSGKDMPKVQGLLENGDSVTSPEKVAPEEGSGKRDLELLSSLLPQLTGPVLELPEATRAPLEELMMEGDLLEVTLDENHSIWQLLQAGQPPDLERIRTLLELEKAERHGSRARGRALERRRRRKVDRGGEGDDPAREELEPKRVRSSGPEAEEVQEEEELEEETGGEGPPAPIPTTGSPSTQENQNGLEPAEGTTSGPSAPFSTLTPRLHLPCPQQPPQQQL

| Structure (SMILES) | IC50 [2] | logD (physchem) | IC50 [8] | further results |
| --- | --- | --- | --- | --- |
| Nc1cnccc1C(=O)O |  |  |  | IC50 [1]: 1260 nM |
| O=c1[nH]c(-c2ccccc2)nc2cnccc12 | 20000 nM |  |  |  |
| CC(C)c1ccc(Oc2nc3cnccc3c(=O)[nH]2)cn1 | 1000 nM | 1.5 |  | IC50 [3]: 2000 nM; IC50 [4]: 126 nM; IC50 [5]: 631 nM; IC50 [1]: 398 nM; IC50 ([6]; read-out: pIC50 (converted)): 50100 nM; IC50 [7]: 1580 nM |
| O=c1[nH]ncc2cnccc12 | > 100000 nM |  |  |  |
| O=c1[nH]c(Oc2cnn(-c3ccccc3)c2)nc2cnccc12 | 398 nM | 1.9 | 3980 nM |  |
| O=c1[nH]ccc2cnccc12 | > 100000 nM |  |  |  |
| Cn1cc(Oc2nc3cnccc3c(=O)[nH]2)cn1 | 398 nM | -0.3 | 7940 nM |  |
| COc1cccc(Cn2cc(Oc3nc4cnccc4c(=O)[nH]3)cn2)c1 | 631 nM | 2 | 6310 nM |  |
| O=c1[nH]c(Oc2cnn(C3CCCC3)c2)nc2cnccc12 | 631 nM | 1.7 |  | IC50 [3]: 2000 nM; IC50 [4]: 126 nM; IC50 [5]: 501 nM; IC50 [1]: 398 nM; IC50 ([6]; read-out: IC50): 2500 nM; IC50 ([6]; read-out: pIC50 (converted)): 5010 nM; IC50 [9]: > 100000 nM; IC50 (Prolyl hydroxylase EGLN3): > 100000 nM; IC50 [7]: 794 nM |
| O=c1[nH]c(Oc2cnn(C3CCCCC3)c2)nc2cnccc12 | 398 nM | 2.2 | 3980 nM |  |
| O=c1[nH]c(-c2cncc(F)c2)nc2cnccc12 | 2000 nM |  |  |  |
| CC(C)n1cc(Oc2nc3cnccc3c(=O)[nH]2)cn1 | 501 nM | 0.7 | 5010 nM |  |
| O=c1[nH]c(Oc2cnn(C3CCCCCC3)c2)nc2cnccc12 | 501 nM | 2.9 | 2510 nM |  |
| O=c1ncn(Cc2ccccc2)c2cnccc12 | 25100 nM |  |  |  |
| O=c1[nH]c(OCc2ccccc2)nc2cnccc12 | 2000 nM | 2.8 | > 100000 nM |  |
| O=c1[nH]c(Oc2cnn(Cc3cccnc3)c2)nc2cnccc12 | 631 nM | 0.3 | 12600 nM |  |

| Structure (SMILES) | IC50 [2] | logD (physchem) | IC50 [8] | further results |
| --- | --- | --- | --- | --- |
| O=c1[nH]c(Oc2ccc(Cl)cc2)nc2cnccc12 | 501 nM |  | 10000 nM |  |
| Cc1nn(C)cc1Oc1nc2cnccc2c(=O)[nH]1 | 2510 nM | 0 | > 100000 nM |  |
| O=c1[nH]c(OC2CCCCC2)nc2cnccc12 | 3160 nM | 3.7 | 25100 nM |  |
| O=c1[nH]c(-c2cccnc2)nc2cnccc12 | 7940 nM |  |  |  |
| Cc1c(Oc2nc3cnccc3c(=O)[nH]2)cnn1C | 2000 nM | -0.2 |  |  |
| O=c1[nH]c(OCC2CCCCC2)nc2cnccc12 | 3160 nM | 4.5 | > 100000 nM |  |
| O=c1[nH]c(Oc2cccc(O)c2)nc2cnccc12 | 200 nM | 0.3 | 10000 nM |  |
| O=c1[nH]c(Oc2cnn(Cc3ccccc3)c2)nc2ncccc12 | > 100000 nM |  | > 100000 nM | IC50 [4]: 31600 nM; IC50 [5]: > 100000 nM; IC50 [1]: > 100000 nM; IC50 ([6]; read-out: pIC50 (converted)): > 100000 nM; IC50 [9]: > 100000 nM; IC50 (Prolyl hydroxylase EGLN3): > 100000 nM; IC50 [7]: > 100000 nM |
| O=c1[nH]c(Oc2ccc(Cl)c(O)c2)nc2cnccc12 | 398 nM | 1.1 |  | IC50 [3]: 2000 nM; IC50 [4]: 200 nM; IC50 [5]: 316 nM; IC50 [1]: 126 nM; IC50 ([6]; read-out: pIC50 (converted)): 31600 nM; IC50 [9]: > 100000 nM; IC50 (Prolyl hydroxylase EGLN3): > 100000 nM; IC50 [7]: 398 nM |
| O=c1[nH]c(Oc2cn[nH]c2)nc2cnccc12 | 398 nM | -0.6 | 7940 nM |  |
| O=c1[nH]c(Oc2cccnc2)nc2cnccc12 | 501 nM | -0.2 | 12600 nM |  |
| O=c1ncn(CCCc2ccccc2)c2cnccc12 | ≥ 100000 nM |  |  |  |
| O=c1[nH]c(Oc2cnn(Cc3ccccc3)c2)nc2cnccc12 | 501 nM | 1.8 | 5010 nM | IC50 [3]: 2000 nM; IC50 [4]: 63.1 nM; IC50 [5]: 398 nM; IC50 [1]: 501 nM; IC50 ([6]; read-out: pIC50 (converted)): 3980 nM; IC50 [9]: > 100000 nM; IC50 (Prolyl hydroxylase EGLN3): > 100000 nM; IC50 [7]: 631 nM |
| O=c1[nH]c(Oc2ccccc2)nc2cnccc12 | 631 nM | 1.2 | 12600 nM |  |
| O=c1[nH][nH]c2cnccc12 | > 100000 nM |  |  |  |
